A selection: hits, their analogues and other compounds. The true share with any hit is near 0.99%.
MT1-MMP act inh = blockers of MT1-MMP proenzyme processing, primary screen, HT1080 RFP-PRO-GFP cells, GFP/RFP fluorescence. Matrix metalloproteinase-14 (Homo sapiens), P50281. GFP/RFP ratio fluorescence, overnight; percent of plate control window, DMSO zero. GFP/RFP ratio change, % at 20 µM. hit rate 0.061% among 360,000. AID 651647, 2012;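 active = GFP/RFP ratio change of at least 30% with cell ATP level not reduced by more than half and red fluorescence within 50% of control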
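Material: RFP-PRO-GFP reporter HT1080 cells. Dosing: single-point 20 µM compound, 1% DMSO. Controls: DMSO and RFP-L50D-GFP cell wells. Timing: cells overnight before dosing, compound overnight, 37 °C, 5% CO2. Measure: GFP/RFP fluorescence ratio.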
SKN-1 inh = suppressors of acrylamide-induced Pgst-4::GFP reporter in worms, primary screen, SKN-1 inhibitor project, whole organism, uHTS, GFP/RFP fluorescence ratio, strain VP596. C. elegans VP596 Pgst-4::GFP/RFP ratio, 24 h. inhibition, % at 21.8 µM. hit rate 0.49% among 360,000. AID 624304, 2012;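 active = interference check ratio from 0.5 to 1.5 plus GFP to RFP signal ratio inhibition reaching or exceeding a fixed threshold, cut at about 30% in these data, passing the limit was not always enough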
TLR9-MyD88 block = inhibitors of TLR9-MyD88 association in cells, primary screen, cell-based, CHO, BLA complementation, fluorescence | Toll-like receptor 9 (Homo sapiens) + Myeloid differentiation primary response protein … | CCF4 FRET ratio | inhibition, % at 4.98 µM | hit rate 0.21% among 340,000;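 active = inhibition above the mean over all tested compounds plus 3 SD, cut at about 21% in these data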
Target sequence (Q99836 whole entry, looked up): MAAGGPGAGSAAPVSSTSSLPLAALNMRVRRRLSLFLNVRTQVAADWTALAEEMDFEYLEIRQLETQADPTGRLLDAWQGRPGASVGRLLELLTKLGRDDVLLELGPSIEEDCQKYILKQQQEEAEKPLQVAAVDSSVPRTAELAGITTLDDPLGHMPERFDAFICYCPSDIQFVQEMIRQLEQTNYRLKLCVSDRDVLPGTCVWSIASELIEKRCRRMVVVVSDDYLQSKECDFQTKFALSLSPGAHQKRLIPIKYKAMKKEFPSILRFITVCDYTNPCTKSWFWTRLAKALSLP
Target sequence (Q9NR96 whole entry, looked up): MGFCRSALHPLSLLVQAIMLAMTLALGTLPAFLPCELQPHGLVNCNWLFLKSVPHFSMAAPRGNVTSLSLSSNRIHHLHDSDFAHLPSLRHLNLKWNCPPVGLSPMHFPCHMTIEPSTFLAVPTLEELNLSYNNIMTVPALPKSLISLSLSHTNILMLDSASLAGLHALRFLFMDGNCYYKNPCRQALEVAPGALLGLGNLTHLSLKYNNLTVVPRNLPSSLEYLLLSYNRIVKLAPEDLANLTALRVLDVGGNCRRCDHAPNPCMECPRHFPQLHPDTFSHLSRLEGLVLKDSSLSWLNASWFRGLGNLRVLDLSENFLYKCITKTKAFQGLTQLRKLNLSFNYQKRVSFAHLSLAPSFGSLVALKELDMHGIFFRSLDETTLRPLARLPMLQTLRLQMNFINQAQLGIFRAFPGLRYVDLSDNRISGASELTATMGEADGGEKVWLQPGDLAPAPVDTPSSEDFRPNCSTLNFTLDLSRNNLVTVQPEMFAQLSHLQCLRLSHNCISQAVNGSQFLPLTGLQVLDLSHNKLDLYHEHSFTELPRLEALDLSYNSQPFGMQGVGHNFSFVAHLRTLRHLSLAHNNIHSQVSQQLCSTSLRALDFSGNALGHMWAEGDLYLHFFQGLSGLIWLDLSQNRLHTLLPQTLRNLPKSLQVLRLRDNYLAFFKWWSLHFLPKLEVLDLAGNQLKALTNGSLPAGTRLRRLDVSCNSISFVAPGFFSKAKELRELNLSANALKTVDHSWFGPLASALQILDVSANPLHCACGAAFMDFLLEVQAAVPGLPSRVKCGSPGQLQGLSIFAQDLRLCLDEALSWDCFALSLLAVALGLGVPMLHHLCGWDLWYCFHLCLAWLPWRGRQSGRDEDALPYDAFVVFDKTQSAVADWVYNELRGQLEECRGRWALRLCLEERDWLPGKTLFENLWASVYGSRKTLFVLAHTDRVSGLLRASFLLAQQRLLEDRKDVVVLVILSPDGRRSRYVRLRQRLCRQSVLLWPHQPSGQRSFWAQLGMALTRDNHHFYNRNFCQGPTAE
TLR4-MyD88 BLA = inhibitors of TLR4-MyD88 association in cells, primary screen, cell-based, HeLa CL3-4, BLA complementation, FRET ratio; hit rate 0.18% among 200,000; inhibition, % at 8.4 µM; HeLa CL3-4 TLR4/MyD88 BLA complementation; Toll-like receptor 4 (Homo sapiens) + Myeloid differentiation primary response protein …; AID 861, 2007; in the data active = inhibition above about 25%
NOD2-RIPK2 inh = NOD2-RIPK2 binding disruptors in cells, primary screen, fluorescence, CHO cells, BLA complementation. Receptor-interacting serine/threonine-protein kinase 2 (Homo sapiens), O43353. CCF4 ratio. inhibition, % at 4.98 µM. hit rate 0.38% among 360,000. AID 624267, 2012; in the data active = inhibition above about 21%
NOD2-RIPK2 conf = NOD2-RIPK2 binding disruptors, retest, confirmation, fluorescence, CHO cells, BLA complementation, triplicate. CCF4 FRET. inhibition, % at 4.98 µM. hit rate 70% among 1,200. shares compounds with NOD2-RIPK2 inh. AID 624370, 2012;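 active = mean inhibition across replicates above a set limit taken from the earlier primary screen, cut at about 21% in these data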
BLA counter = NOD2-RIPK2 counterscreen BLA reporter activity | shares compounds with NOD2-RIPK2 inh | CHO BLA reporter, CCF4 FRET ratio | inhibition, % at 4.98 µM | hit rate 57% among 1,200;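 active = mean inhibition above the low-control mean inhibition plus three low-control SD, cut at about 11% in these data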
Hits are given with their value; 0 = inactive; - = no result given.

SMILES	MT1-MMP act inh	SKN-1 inh	TLR9-MyD88 block	TLR4-MyD88 BLA	NOD2-RIPK2 inh	NOD2-RIPK2 conf	BLA counter
COc1ccccc1/C=C(/NC(=O)c1ccc(Cl)cc1Cl)C(=O)O	0	0	0	0	31.8	0	0
COc1ccc([N+](=O)[O-])c(S(=O)(=O)c2ccccc2)n1	0	0	-	-	33	59	0
COc1ccccc1-c1ccc(/C=C2/C=C(C)OC2=O)o1	0	0	0	0	0	-	-
O=C(COc1ccc(S(=O)(=O)N2CCOCC2)cc1Cl)NCC1CCCO1 (stereo not drawn)	0	0	0	-	46	0	0
CCN1C(=O)c2cccc3c(S(=O)(=O)NCc4ccccc4)ccc1c23	0	0	0	-	0	-	-
O=C(Nc1cccc([N+](=O)[O-])c1)c1cccc(C(=O)Nc2cccc([N+](=O)[O-])c2)c1	0	0	0	-	0	-	-
O=C(N/N=C/c1c(O)n(-c2ccccc2Cl)c(=O)c2ccccc12)C1COc2ccccc2O1 (stereo not drawn)	0	0	0	0	23	26	39
C/C=C(\C)C(=O)O[C@H](c1cc2ccc(=O)oc2cc1OC)[C@@H](O)C(C)(C)O	0	0	0	-	0	-	-
CSc1nnc(NC(=O)c2nc(S(=O)(=O)Cc3cccc(C)c3)ncc2Cl)s1	0	0	0	-	0	-	-
Cc1ccc(CS(=O)(=O)c2ncc(Cl)c(C(=O)Nc3nnc(C(C)C)s3)n2)cc1	0	0	0	-	48	45	31
O=C(COC(=O)c1cc(S(=O)(=O)N2CCCCC2)ccc1N1CCOCC1)c1ccccc1	0	0	0	-	0	-	-
CC(=O)Nc1ccc(NC(=O)c2cc(-c3cc(F)ccc3OCC3CCCO3)n[nH]2)cc1 (stereo not drawn)	0	0	-	-	0	-	-
O=[N+]([O-])c1ccc2nc(NN=Cc3ccc(O)cc3)sc2c1	0	0	0	-	23	25	32
CCC(=O)OCOc1ccc(/C=C2/CCC(CN(C)C)C2=O)cc1 (stereo not drawn)	0	0	0	-	33	35	0
Cc1ccc(S(=O)(=O)N2CCc3ccccc3C2)cc1C	0	0	0	-	0	-	-
Cc1ccc(NC(=O)Cn2sc3nc(C)cc(C)c3c2=O)c(Cl)c1	0	0	0	-	21	0	0
O=C1/C(=C/c2ccc(Br)cc2)Oc2cc(O)ccc21	0	0	0	-	25	37	42
Cc1ccc[n+](CC(=O)Nc2nc3ccccc3s2)c1	0	0	0	0	0	-	-
COc1ccc(CN(C(=O)c2cc(=O)c3cc(C)cc(C)c3o2)C2CCS(=O)(=O)C2)cc1 (stereo not drawn)	0	0	0	-	0	-	-
O=C(N/N=C/c1[nH]c2ccccc2c1Cl)c1cccc(Br)c1	0	0	-	-	24	0	31
CCCCN(C(=O)COc1ccc(F)cc1)c1c(N)n(CC(C)C)c(=O)[nH]c1=O	0	0	0	-	0	-	-
Cc1ccc(S(=O)(=O)N(C)C[C@@H]2Oc3ccc(NC(=O)Cn4cnnn4)cc3C(=O)N([C@@H](C)CO)C[C@H]2C)cc1	0	0	0	-	0	-	-
CCOc1c(Br)cc(Br)cc1/C=C1\SC(N)=NC1=O	0	0	0	-	32	0	0
N#CC(C#N)=C1C=CC=CN1/C(=C\c1ccco1)C(=O)c1ccc(Cl)cc1	0	0	0	0	94	91	17
C=CCOc1ccccc1C(=O)/C=C1/C(=O)Nc2ccccc21	0	0	0	-	65	55	0
SMILES	MT1-MMP act inh	SKN-1 inh	TLR9-MyD88 block	TLR4-MyD88 BLA	NOD2-RIPK2 inh	NOD2-RIPK2 conf	BLA counter
Cc1ccc(NC(=O)c2cccc(S(=O)(=O)NCc3ccccc3)c2)nc1	0	0	0	-	0	-	-
CCCCNc1c(-c2ccc(-c3ccc(C(C)=O)cc3)c(OC)c2)nc2cnccn12	0	0	0	-	23	0	30
COc1ccc(CC(=O)Nc2ccc(-c3cn4ccc(C)cc4n3)cc2)cc1	0	0	0	0	22.7	0	0
COc1ccc(CNC(=O)c2nc(S(=O)(=O)Cc3ccccc3)ncc2Cl)cc1	0	0	0	-	62	63	15
Cc1cccc(CS(=O)(=O)c2ncc(Cl)c(C(=O)Nc3nnc(C(C)C)s3)n2)c1	0	0	0	-	41	35	28
Cc1ccc2nc(-c3ccc(NC(=S)NCCC(C)C)cc3)sc2c1	0	0	0	0	0	-	-
COc1ccc(CC(=O)Nc2ccc(-c3cn4cccc(C)c4n3)cc2)cc1OC	0	0	0	0	0	-	-
COc1ccc(/C=C(/NC(=O)c2ccccc2Cl)C(=O)O)cc1	0	0	0	0	0	-	-
O=C1CCN2C=Nc3cccc4ccc1c2c34	0	0	0	0	23	32	38
COc1ccc(C)cc1Nc1n[n+](-c2ccccc2)c(-c2c(OC)ccc3ccccc23)s1	0	0	0	-	0	-	-
CN(C)c1ccc(C(=O)/C=C/c2ccc(Br)cc2)cc1	0	0	0	0	0	-	-
COC(=O)C[C@H]1c2cc(C(F)(F)F)ccc2S(=O)(=O)N1C1CCCC1	0	0	0	-	0	-	-
COc1ccc(C=NNc2ccc([N+](=O)[O-])cc2S(=O)(=O)Nc2ccccc2C(=O)O)cc1OC	0	0	0	-	27	36	36
N#Cc1ccccc1S(=O)(=O)N1CCN(C(=O)C2CCCC2)CC1	0	0	0	-	0	-	-
O=C(Nc1ccccc1N1CCCCC1)C1=COCCO1	0	0	0	-	0	-	-
CCOc1ccc(OCCC(=O)OCC(=O)NC(C)c2ccccc2)cc1 (stereo not drawn)	0	0	0	-	0	-	-
O=C1CCCc2c1[nH]c1ccccc21	0	0	0	0	0	-	-
O=[N+]([O-])c1cccnc1S(=O)(=O)c1ccccc1	0	0	0	-	0	-	-
C/C(=N\Nc1ccc([N+](=O)[O-])cc1)c1cccc(N)c1	0	0	0	0	23.8	0	21.1
COc1ccc(C(=O)/C=C2/C(=O)Nc3ccccc32)c(OC)c1	0	0	0	-	31	30	0
COc1ccc(NC(=O)C(C2CC2)n2c(=O)c(-c3cc4ccccc4[nH]3)nc3ccccc32)cc1 (stereo not drawn)	0	0	-	-	46	40	67
COc1ccccc1C(=O)Nc1ccc(C)cc1C(=O)c1ccccc1	0	0	0	0	22	0	0

From PubChem BioAssay
